MDM2 E3 inh = MDM2-luciferase reporter signal enhancers, primary screen, MDM2 E3 ligase inhibitor project, cell-based, luminescence, 1536-well; E3 ubiquitin-protein ligase Mdm2 (Homo sapiens), Q00987; cell-based MDM2 ubiquitination luciferase reporter, 2 h; 0 = plate control, 100 = twice control, blank-subtracted; signal enhancement, % at 5 µM; 210,000 compounds, 0.11% hits; AID 1230, 2008;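 active = signal enhancement of 30% or more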;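 also: luminescence tracks abundance of the self-degrading MDM2-luciferase fusion protein; higher signal means inhibition of MDM2 E3 ligase activity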
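Buffer or medium: Cells held in DMEM | Assay system: Stable mammalian line carrying autodegrading MDM2–luciferase fusion reporter | Quantity: 2000 cells/well | Times: 4 h settle plus 2 h compound, 37 °C | Doses: One concentration, 5 µM, with 0.2% DMSO | Technique: Luminescence with SteadyLite reagent, 15 min at room temperature | Benchmarks: Plate controls and plate blanks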
ROMK mod = ROMK potassium channel modulators, primary screen, cell-based, thallium flux, MLSMR library; B-score at 10 µM; ATP-sensitive inward rectifier potassium channel 1 (Homo sapiens), P48048; AID 1918, 2009; 130,000 compounds, 2% hits; Tet-inducible ROMK, thallium flux fluorescence; actives lie on both sides;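 active = signal ratio slope over the read window, or its plate-corrected B-score, at least 3 SD from the plate mean, either direction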;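 also: B-score of the F/F0 ratio slope over 7 to 12 s after thallium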
Target sequence (P48048 whole entry, looked up): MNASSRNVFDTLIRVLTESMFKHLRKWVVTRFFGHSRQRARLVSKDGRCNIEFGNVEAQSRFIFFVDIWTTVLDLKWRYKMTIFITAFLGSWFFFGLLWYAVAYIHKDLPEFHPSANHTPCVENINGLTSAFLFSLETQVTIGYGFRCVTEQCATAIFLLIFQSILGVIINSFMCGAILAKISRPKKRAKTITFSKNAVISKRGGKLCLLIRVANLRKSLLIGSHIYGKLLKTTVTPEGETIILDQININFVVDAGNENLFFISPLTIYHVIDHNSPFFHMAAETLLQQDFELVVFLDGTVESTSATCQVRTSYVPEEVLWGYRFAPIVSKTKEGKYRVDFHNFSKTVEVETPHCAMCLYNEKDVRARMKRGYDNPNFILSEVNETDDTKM
Cl transport mod = KCC2 cotransporter modulators, thallium flux, primary screen, cell-based, HEK293 KCC2, FluoZin-2 fluorescence, MLSMR. B-score of Tl+ flux slope (higher = more flux/activation; lower = inhibition) at 10 µM. 190,000 compounds, 2.2% hits. KCC2 cells, thallium flux FluoZin-2 fluorescence;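 active = thallium flux slope and its plate-corrected score both differing from the plate sample mean at a set confidence after two filtering rounds, in either direction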;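 also: slope of fluorescence scaled to starting intensity during 10 to 20 s after thallium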
m-calpain inh = inhibitors of pig calpain II, primary screen, biochemical, fluorogenic peptide substrate, 1536-well; purified calpain II, 30 min; inhibition, % at 16 µM; 220,000 compounds, 0.37% hits; AID 1236, 2008;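 active = inhibition above about 50%, limit read from the data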
Arbovirus inh = antivirals against arbovirus infection, primary screen, cell-based, full library, 10K replicate subset; arbovirus infection cell-based antiviral screen; inhibition, % at 10 µM; 200,000 compounds, 0.37% hits; AID 1251, 2008; in the data active = inhibition above about 30%
PKD1 inh = inhibitors of human PKD1 kinase, biochemical, fluorescence polarization | PKD1 kinase fluorescence polarization assay | AID 797, 2007 | Serine/threonine-protein kinase D1 (Homo sapiens), Q15139 | 200,000 compounds, 0.056% hits | inhibition, % (test concentration not listed); in the data active = inhibition above about 50%
KCC2 sec1 = KCC2 modulators in sodium-free buffer, confirmation, cell-based, HEK293 KCC2, thallium flux, secondary assay; shares compounds with Cl transport mod; FluoZin2 fluorescence; stronger effect = higher value; normalised thallium flux (F/F0 slope) at 10 µM; 3,700 compounds, 15% hits;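 active = thallium flux slope above the same plate's solvent-only control mean plus 3 SD; inconclusive = the two replicate wells disagree; inactive = no significant difference from solvent-only control wells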
KCC2 bumet counter = thallium flux persisting under bumetanide in KCC2 cells, confirmation, counter-screen for KCC2 modulator project, cell-based, HEK293 KCC2, FluoZin2, secondary assay 3 | HEK293-KCC2 + bumetanide/ouabain; stronger effect = higher value | normalized thallium flux at 10 µM | 3,700 compounds, 49% hits | AID 1714, 2009 | shares compounds with Cl transport mod;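 active = thallium entry rate above the same plate's blocked-transporter control wells by more than 3 SD; inconclusive = the two repeat wells disagree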;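 also: raw slope of fluorescence over initial fluorescence between 10 and 20 s after thallium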
KCC2 secondary2 = KCC2 modulators without ouabain present, confirmation, cell-based, HEK293 KCC2, thallium flux, FluoZin2, secondary assay 2; thallium flux FluoZin2 fluorescence; actives lie on both sides; F/F0 rise rate, 10–20 s post-thallium; shares compounds with Cl transport mod; normalized thallium flux at 10 µM; 3,700 compounds, 23% hits;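 active = thallium flux slope more than 3 SD above or below the plate's solvent-only control mean, mostly below; inconclusive = the two repeat wells disagreed; inactive = no significant shift from solvent-only controls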
HEK counter1 = thallium flux modulation in parental HEK cells, confirmation, counter-screen for KCC2 modulator project, cell-based, counterscreen 1. 3,700 compounds, 46% hits. shares compounds with Cl transport mod. AID 1716, 2009. thallium flux rate (normalised fluorescence) at 10 µM. HEK293 parental cells, thallium flux FluoZin2, ouabain; baseline-ratio fluorescence slope, 10–20 s after thallium;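 active = thallium flux rate significantly above the same plate's solvent-only control wells, beyond their mean plus 3 SD; inconclusive = the two replicate wells gave conflicting results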
KCC2 ouabain = KCC2 inhibitors and activators, ouabain retest, confirmation, HEK-KCC2 cells; shares compounds with Cl transport mod; HEK293-KCC2, thallium flux FluoZin2 fluorescence; bidirectional: low = inhibitor, high = activator; raw Tl+ flux slope (below DMSO = inhibition, above = activation) at 10 µM; 3,700 compounds, 48% hits;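 active = thallium flux slope beyond 3 SD from same-plate DMSO control mean in most replicates, usually higher, sometimes lower; inconclusive = repeat tests gave conflicting results; inactive = no significant difference from controls in most replicates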;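 also: slope of initial-normalized fluorescence between seconds 10 and 20 after thallium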
HEK293 Tl flux2 = native HEK Tl+ uptake effects, second counter-screen – HEK cells, counterscreen 2, counter-screen for KCC2 modulator project, confirmation | shares compounds with Cl transport mod | HEK293 parental, thallium flux FluoZin-2 fluorescence slope | thallium flux slope at 10 µM | 3,700 compounds, 33% hits | AID 1718, 2009;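 active = thallium flux slope above the same plate's solvent-control mean plus 3 SD in both duplicate wells; inconclusive = duplicate wells that disagreed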;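 also: run without ouabain in cells lacking the KCC2 cotransporter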
A number is an active result; . = inactive; ? = inconclusive; / = not tested or not shown. Sampled rows, rich in hits. Any-hit rate of the full collection: about 3.7%.

SMILES	MDM2 E3 inh	ROMK mod	Cl transport mod	m-calpain inh	Arbovirus inh	PKD1 inh	KCC2 sec1	KCC2 bumet counter	KCC2 secondary2	HEK counter1	KCC2 ouabain	HEK293 Tl flux2
Cc1[nH]c2ccccc2c1CCNC(=O)c1c(N)no[n+]1[O-]	.	.	.	.	.	.	/	/	/	/	/	/
C=CCN1C(=O)C(C)(C)Nc2ccccc21	.	/	/	.	.	.	/	/	/	/	/	/
CCSc1nnc(NC(=O)CSc2nccn2-c2cccc(C)c2C)s1	.	.	3.1	.	.	.	.	0.016	.	0.015	.	0.018
O=C(O)CSc1ncnc2sc(-c3ccccc3)cc12	.	.	.	.	.	.	/	/	/	/	/	/
CCN(CC)C(=O)C1CC(=O)N(c2ccc(OC)cc2)C1c1ccc(OC)cc1 (stereo unspecified)	.	/	-4.1	.	.	.	.	0.0057	.	.	.	.
CSCC(=O)N1CCCC(CNC(=O)c2ccc(-c3ccccc3)cc2)C1 (stereo unspecified)	.	.	-6.3	.	.	.	.	.	0.03	.	0.015	.
O=C1C2C3C=CC(CC3)C2C(=O)N1/N=C/c1c(O)ccc2ccccc12 (stereo unspecified)	.	.	3.3	.	.	.	.	.	.	.	.	.
Cc1cccc(CC2S/C(=N/N=C/c3ccco3)N(c3ccccc3)C2=O)c1 (stereo unspecified)	.	.	.	.	.	.	/	/	/	/	/	/
CCOC(=O)c1c(C)[nH]c(C(=O)COC(=O)C2(C)CC2(Cl)Cl)c1C (stereo unspecified)	.	.	/	.	.	.	.	.	.	.	.	.
N=c1c(C(=O)NC2CCCC2)cc2c(=O)n3ccccc3nc2n1C1CCCC1	.	/	.	.	.	.	/	/	/	/	/	/
COc1cc(NC(=O)C(C)C)ccc1NC(=O)c1ccco1	.	/	/	.	.	.	/	/	/	/	/	/
Cc1nn(-c2ccccc2)c(C)c1/C=N/NC(=O)c1cc(C2CC2)[nH]n1	.	/	/	.	.	.	.	.	.	.	0.015	.
Cc1cc2cc3c(cc2nc1SCC(=O)O)OCCO3	.	/	.	.	.	.	/	/	/	/	/	/
O=C(OCCCCN1C(=O)c2ccccc2C1=O)c1n[nH]c2ccccc12	.	/	-2.92	.	.	.	.	0.00674	.	?	?	.
Cc1ccc(CNC(=O)C2CCC(CNc3nc(=S)[nH]c4ccccc34)CC2)cc1 (stereo unspecified)	.	.	.	.	.	.	/	/	/	/	/	/
CC(=O)c1cccc(Nc2cc(C)nc3c(C)cc(C)cc23)c1	.	.	.	.	.	.	/	/	/	/	/	/
CCOC(=O)C1=C(N)OC2=C(C(=O)CCC2)C1c1sccc1C (stereo unspecified)	.	.	-6.44	.	.	.	.	.	?	0.00625	.	0.00882
COc1ccc(CCCC(=O)N/N=C/c2cccc(OC)c2O)cc1C	.	/	.	.	.	.	/	/	/	/	/	/
COc1ccc(-c2csc(NC(=O)c3ccccc3NS(=O)(=O)c3ccc(C)cc3)n2)cc1	.	/	.	.	.	.	/	/	/	/	/	/
Cc1ccc(O)c(C2=NNC(c3ccc(Cl)cc3)C2)c1 (stereo unspecified)	.	/	8.6	.	/	/	.	0.016	.	0.013	.	?
CCCCC(=O)Nc1nn(CCC)c2nc3ccccc3cc12	.	/	-3.8	.	.	.	.	.	.	.	.	.
Cc1ccccc1N(CC(=O)NCCSc1ccccn1)S(=O)(=O)c1ccccc1	.	.	-2.9	.	.	.	.	.	.	.	.	.
Cc1ncccc1C(=O)N1CCCC(CNC(=O)c2ccc(-c3ccccc3)cc2)C1 (stereo unspecified)	.	.	-4.4	.	.	.	.	.	?	.	0.017	.
O=S(=O)(NC(=S)NC1CCCCC1)c1ccc(Br)cc1	.	.	11	.	.	.	0.012	0.028	.	0.023	0.033	0.012
Cc1ccc(/C=C2\Oc3c(ccc(O)c3CN3CCN(CCO)CC3)C2=O)cc1	.	/	.	.	.	.	/	/	/	/	/	/
SMILES	MDM2 E3 inh	ROMK mod	Cl transport mod	m-calpain inh	Arbovirus inh	PKD1 inh	KCC2 sec1	KCC2 bumet counter	KCC2 secondary2	HEK counter1	KCC2 ouabain	HEK293 Tl flux2
COc1cc2[nH]c(=O)n(CCCCCC(=O)NCCc3c[nH]c4ccccc34)c(=O)c2cc1OC	.	.	.	.	.	.	/	/	/	/	/	/
CCC(C)(C)n1nnnc1C(c1ccc(F)cc1)N1CCC(C(N)=O)CC1 (stereo unspecified)	.	.	.	.	.	.	/	/	/	/	/	/
Cc1nnc(Cl)c2nn(-c3ccccc3F)c(C)c12	.	.	.	.	.	.	/	/	/	/	/	/
CCc1ccc(NC(=O)c2ccc3c(c2)C(=O)N(CCOC)C3Nc2ccc(CC)cc2)cc1 (stereo unspecified)	/	.	.	.	.	.	/	/	/	/	/	/
Brc1ccccc1-c1nnc(COc2cccc3cccnc23)o1	.	.	-3	.	.	.	.	.	.	.	0.038	.
CCCCn1nnnc1NCc1cc(OC)c(OC)cc1OC	.	/	4.9	.	.	.	.	.	.	.	.	.
COC(=O)c1c(NC(=S)Nc2cc(OC)c(Cl)cc2OC)sc2c1CCCCC2	.	.	6.86	.	.	.	0.0152	0.0253	.	0.0111	.	?
CC(=O)Oc1ccc2ccccc2c1C(NC(=O)Cc1ccccc1)c1ccc(Cl)cc1 (stereo unspecified)	.	/	.	.	.	.	/	/	/	/	/	/
COc1ccc(NC(=O)NCCN2CCc3ccccc3C2)cc1	.	/	.	.	.	.	/	/	/	/	/	/
CC12CCCCN1CCCc1c2[nH]c2ccccc12 (stereo unspecified)	.	.	8.2	.	.	.	?	.	.	.	?	.

Source: PubChem (several laboratories)
